Results from different studies.
Target: Sodium-dependent dopamine transporter (SLC6A3, Homo sapiens, UniProt Q01959)

SMILES | assay | test system | setting | inhibition [%]
COc1cc(NC(C)=O)c(Cl)cc1C(=O)Nc1nccs1 | cell-free assay | – | 10 µM | 5.5
CCCNc1nc2ccccc2n1Cc1ccc(Cl)cc1 | ligand displacement | – | 10 µM | 24.3
Clc1ccc(C(c2ccccc2)c2nnnn2CCCN2CCC(CCCc3ccccc3)CC2)cc1 (stereo not drawn) | transporter uptake, inhibitor | HEK293 | 1 µM | 89.6
CCN(CC)c1ccc(C2Nc3ccc(C(=O)c4ccccc4)cc3NC3=C2C(=O)CC(C)(C)C3)cc1 (stereo not drawn) | ligand displacement, radioligand | – | 10 µM | 69
Cc1cc(-c2nc(CN3CCNCC3)no2)cc2c1C(=O)N(Cc1ccc(OC(F)(F)F)cc1)C2 | ligand displacement, radioligand | – | 10 µM | 44
N#Cc1cc(Cn2c(N3CCCC3)nc3ccccc32)ccc1F | ligand displacement | – | 10 µM | 19.3
CCN(Cc1ccccc1C(F)(F)F)C(=O)C1CCN(S(=O)(=O)c2ccc3[nH]ncc3c2)CC1 | ligand displacement, radioligand | – | 10 µM | 39
O=C1N=C(N2CCCCN2)S/C1=C\c1ccc(F)cc1O | ligand displacement, radioligand | – | 10 µM | < 10
Fc1ccc(C(c2ccc(F)cc2)c2nnnn2CCCCN2CCN(CCCc3ccccc3)CC2)cc1 | transporter uptake, inhibitor | HEK293 | 1 µM | 56.2
Oc1cccc(Nc2nc(-c3ccc(F)cc3F)cs2)c1 | cell-free assay | – | 10 µM | 49.8
Clc1ccc(C(c2ccc(Cl)cc2)c2nnnn2CCCCN2CCN(Cc3ccccc3)CC2)cc1 | transporter uptake, inhibitor | HEK293 | 1 µM | 91.7
Nc1ccc(-c2ccncc2)cc1NC(=O)N1CCCC1 | ligand displacement, radioligand | – | 10 µM | 21
